Test results reported in ChEMBL document CHEMBL3407360, “Proteasome inhibitors with pyrazole scaffolds from structure-based virtual screening” (J Med Chem, 2015).
Calls of active or inactive are those of the source. No cut-off for these calls is given here.

What was measured:
Homo sapiens [1] = species on record: Homo sapiens; experiment: Inhibition of human 20S proteasome chymotrypsin-like activity preincubated at 10 uM for 30 mins before substrate addition measured over 90 mins by fluorescence assay
Homo sapiens [2] = species on record: Homo sapiens; experiment: Induction of human 20S proteasome chymotrypsin-like activity preincubated at 10 uM for 30 mins before substrate addition measured over 90 mins by fluorescence assay
BXPC-3 [3] = experiment: Cytotoxicity against human BxPC3 cells after 72 hrs; format: functional, cell-based
Procedure, shortened: (§1)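 Adherent lines, growing in log phase in DMEM or RPMI 1640 with 10% FBS, were plated at 7,000–10,000 cells/well. Compound was added 24 h later at the final concentration. Viability was measured after 72 h by CellTiter Glo luminescence or CellTiter 96 Aqueous One absorbance.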

RPMI-8226 [4] = experiment: Reversible inhibition of 20S proteasome in human RPMI8226 cell extracts assessed as dissociation half life compound preincubated for 30 mins followed by 25-fold dilution by jump dilution assay; format: cell-based
Procedure, shortened: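 RPMI 8226 lysate (30 µg protein) was incubated with 10 µM compound for 30 min at room temperature in 20S assay buffer. Baseline Suc-LLVY-AMC hydrolysis was recorded in a cuvette, then the mixture was rapidly diluted 25-fold in assay buffer and recovery of activity was monitored.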

LNCaP [5] = experiment: Antitumor activity against human LNCAP cells xenografted in nude mouse assessed as tumor growth inhibition at 5 mg/kg, ip twice a week for 4 weeks; format: functional, organism-based; parameters: dose 5 mg/kg
Procedure, shortened: (§2)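 Male athymic BALB/c nude mice, six weeks old, implanted subcutaneously with LNCaP cells (2 x 10^6 cells/50 µL). At ~100 mm3 tumors, n=5/group received 5 mg/kg ip twice weekly for four weeks in 8% DMSO in HP-β-cyclodextrin and citrate. Tumor volume ((width)2 x length/2) and body weight were measured every 4 days. Tumors were excised and weighed at Day 30.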

RPMI-8226 [6] = experiment: Inhibition of 20S proteasome chymotrypsin-like in human RPMI8226 cell extracts using Suc-LLVY-AMC as substrate preincubated at 1 to 10 uM for 30 mins before substrate addition by fluorescence assay; format: cell-free
Procedure, shortened: (§3)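 Cytosolic extracts of RPMI 8226 cells served as the proteasome source in place of purified enzyme. Extracts were preincubated with compound, and hydrolysis of Suc-LLVY-AMC (CT-L), Z-LLE-AMC (C-L) or Boc-LRR-AMC (T-L) was read by AMC fluorescence at ex 360/em 460 nm.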

Mus musculus = experiment: Toxicity in human LNCAP cells xenografted nude mouse assessed as body weight loss at 5 mg/kg, ip twice a week for 4 weeks; format: organism-based; parameters: dose 5 mg/kg, route intraperitoneal; conditions: in vivo, 672 h; procedure, shortened: as §2
RPMI8266 = experiment: Cytotoxicity against human […] cells after 72 hrs; format: functional, cell-based
Procedure, shortened: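 Suspension RPMI 8226 cells were collected by centrifugation and plated at 10,000 cells/well in medium with 10% FBS. Compound was added 24 h later. Viability was read after 72 h by CellTiter Glo or CellTiter 96 Aqueous One.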

RPMI-8226 [7] = experiment: Inhibition of 20S proteasome trypsin-like in human RPMI8226 cell extracts using Boc-LRR-AMC as substrate preincubated at 1 to 10 uM for 30 mins before substrate addition by fluorescence assay; format: cell-free; procedure, shortened: as §3
RPMI-8226 [8] = experiment: Inhibition of 20S proteasome caspase-like in human RPMI8226 cell extracts using Z-LLE-AMC as substrate preincubated at 1 to 10 uM for 30 mins before substrate addition by fluorescence assay; format: cell-free; procedure, shortened: as §3
BXPC-3 [9] = experiment: Cytotoxicity against bortezomib-resistant human BxPC3 cells after 72 hrs; format: functional, cell-based
Procedure, shortened: (§4)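 Resistant BxPC-3 sublines were derived by about 6 months of stepwise increasing drug exposure. […] Compound was added 24 h after plating. Viability was read after 72 h by CellTiter Glo luminescence or CellTiter 96 Aqueous One.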

Liver microsome = experiment: Metabolic stability in human liver microsomes; format: ADME
Procedure, shortened: (§5)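 Compound at 1 µM was incubated with 0.5 mg/ml microsomal protein, either pooled Balb/c mouse or pooled human. The buffer was 100 mM Tris-HCl pH 7.4 with an NADPH-generating system (isocitrate, isocitrate dehydrogenase, MgCl2, NADP+). After 5 min preincubation at 37°C, reactions ran 0, 5, 10 or 20 min and were quenched with cold acetonitrile containing phenytoin internal standard. Parent remaining was measured by LC-MS/MS.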

BXPC-3 [10] = experiment: Cytotoxicity against carfilzomib-resistant human BxPC3 cells after 72 hrs; format: functional, cell-based; procedure, shortened: as §4
LNCaP [11] = experiment: Cytotoxicity against human LNCAP cells after 72 hrs; format: functional, cell-based; procedure, shortened: as §1
Liver = experiment: Metabolic stability in Balb/c mouse liver microsomes; format: ADME; procedure, shortened: as §5

| inhibition (Homo sapiens [1]) | Compound | also measured |
| --- | --- | --- |
| Active | Cc1ccc(OS(=O)(=O)c2cccc(C(F)(F)F)c2)c(-c2cc(-c3ccccc3)n(CC(=O)OCc3ccccc3)n2)c1 |  |
| Active | Cc1ccc(OS(=O)(=O)c2cccc(C(F)(F)F)c2)c(-c2cc(-c3ccccc3)n(CC(=O)NC(C)(C)CO)n2)c1 |  |
| Active | Cc1ccc(OS(=O)(=O)c2cccc(C(F)(F)F)c2)c(-c2cc(-c3ccccc3)n(CC(=O)NC[C@@H]3CCCO3)n2)c1 |  |
| Active | Cc1ccc(OS(=O)(=O)c2cccc(C(F)(F)F)c2)c(-c2cc(-c3ccccc3)n(CC(=O)N(C)C)n2)c1 |  |
| Active | Cc1ccc(OS(=O)(=O)c2cccc(C(F)(F)F)c2)c(-c2cc(-c3ccccc3)n(CC(=O)OCc3scnc3C)n2)c1 |  |
| Active | Cc1ccc(OS(=O)(=O)c2cccc(C(F)(F)F)c2)c(-c2cc(-c3ccccc3)n(CC(=O)O)n2)c1 |  |
| Active | Cc1ccc(OS(=O)(=O)c2cccc(C(F)(F)F)c2)c(-c2cc(-c3ccccc3)n(CC(=O)OCc3cccc(O)c3C)n2)c1 |  |
| Active | Cc1ccc(OS(=O)(=O)c2cccc(C(F)(F)F)c2)c(-c2cc(-c3ccccc3)n(CC(=O)NCCCN3CCCC3=O)n2)c1 |  |
| Active | CC1=C(COC(=O)Cn2nc(-c3cc(C)ccc3OS(=O)(=O)c3cccc(C(F)(F)F)c3)cc2-c2ccccc2)Cc2ccccc21 | Activity (Homo sapiens [2]): 200% |
| Active | CC(C)=CCOC(=O)Cn1nc(-c2cc(C)ccc2OS(=O)(=O)c2cccc(C(F)(F)F)c2)cc1-c1ccccc1 |  |
| Active | CC(=O)N1CC[C@@H](NC(=O)Cn2nc(-c3cc(C)ccc3OS(=O)(=O)c3cccc(C(F)(F)F)c3)cc2-c2ccccc2)C1 |  |
| Active | Cc1ccc(OS(=O)(=O)c2cccc(C(F)(F)F)c2)c(-c2cc(-c3ccccc3)n(CC(=O)OCc3ccc(C)o3)n2)c1 |  |
| Active | Cc1ccc(OS(=O)(=O)c2cccc(C(F)(F)F)c2)c(-c2cc(-c3ccccc3)n(CC(=O)N[C@@H]3CCNC3)n2)c1 | Activity (BXPC-3 [3]): Active; T1/2 (RPMI-8226 [4]): 3.2 min; TGI (LNCaP [5]): Active; inhibition (RPMI-8226 [6]): Active; Activity (Mus musculus): Non-toxic; Activity (RPMI8266): Active; inhibition (RPMI-8226 [7]): inactive; inhibition (RPMI-8226 [8]): Active; Activity (BXPC-3 [9]): Active; Stability (Liver microsome): Stable; Activity (BXPC-3 [10]): Active; Activity (LNCaP [11]): Active; Stability (Liver): Stable |
| Active | Cc1ccc(OS(=O)(=O)c2cccc(C(F)(F)F)c2)c(-c2cc(-c3ccccc3)n(CC(=O)NCc3cnccn3)n2)c1 |  |
| Active | Cc1ccc(OS(=O)(=O)c2cccc(C(F)(F)F)c2)c(-c2cc(-c3ccccc3)n(CC(=O)N[C@H]3CCNC3)n2)c1 |  |
| Active | Cc1ccc(OS(=O)(=O)c2cccc(C(F)(F)F)c2)c(-c2cc(-c3ccccc3)n(CC(=O)O[C@@H]3CCNC3)n2)c1 |  |
| Active | Cc1ccc(OS(=O)(=O)c2cccc(C(F)(F)F)c2)c(-c2cc(-c3ccccc3)n(CC(=O)NCCN3CCOCC3)n2)c1 |  |
| Active | Cc1ccc(OS(=O)(=O)c2cccc(C(F)(F)F)c2)c(-c2cc(-c3ccccc3)n(CC(=O)OCc3cc(C)on3)n2)c1 |  |
| Active | Cc1ccc(OS(=O)(=O)c2cccc(C(F)(F)F)c2)c(-c2cc(-c3ccccc3)n(CC(=O)NCc3ccccc3)n2)c1 |  |
| Active | Cc1ccc(OS(=O)(=O)c2cccc(C(F)(F)F)c2)c(-c2cc(-c3ccccc3)n(CC(=O)N[C@@H]3CCN(C)C3)n2)c1 |  |
| Active | Cc1ccc(OS(=O)(=O)c2cccc(C(F)(F)F)c2)c(-c2cc(-c3ccccc3)n(CC(=O)NCC(C)(C)C)n2)c1 |  |

Further lines, the compound ahead of its results:

| Compound | inhibition (Homo sapiens [1]) | also measured |
| --- | --- | --- |
| Cc1ccc(OS(=O)(=O)c2ccc(C(F)(F)F)nc2)c(-c2cc(-c3ccccc3)n(CCN[C@@H]3CCNC3)n2)c1 | Active |  |
| Cc1ccc(OS(=O)(=O)c2cccc(Cl)c2)c(-c2cc(-c3ccccc3)n(CCN[C@@H]3CCNC3)n2)c1 | Active |  |
| Cc1ccc(OS(=O)(=O)c2cccc(C(F)(F)F)c2)c(-c2cc(C3CCCN(C(=O)N[C@@H]4CCNC4)C3)n(CCN[C@@H]3CCNC3)n2)c1 (some centres not stated) |  | Activity (BXPC-3 [3]): inactive |
| CCOCCS(=O)(=O)Oc1ccc(C)cc1-c1cc(-c2ccccc2)n(CCN[C@@H]2CCNC2)n1 | Active |  |
| Cc1ccc(OS(=O)(=O)c2cccc(C(F)(F)F)c2)c(-c2cc(-c3ccccc3)n(CC(=O)N(C)CC[C@@H](Oc3ccccc3)c3ccccc3)n2)c1 | Active |  |
| Cc1ccc(OS(=O)(=O)c2cccc(C(F)(F)F)c2)c(-c2cc(C3CCCCC3)n(CCN[C@@H]3CCNC3)n2)c1 |  | Activity (BXPC-3 [3]): inactive |
| Cc1ccc(OCc2cccc(C(F)(F)F)c2)c(-c2cc(-c3ccccc3)n(CCN[C@@H]3CCNC3)n2)c1 | Active |  |
| Cc1ccc(OS(=O)(=O)c2ccc(Br)cc2OC(F)(F)F)c(-c2cc(-c3ccccc3)n(CCN[C@@H]3CCNC3)n2)c1 | Active |  |
| CC(C)C[C@H](NC(=O)[C@H](CCc1ccccc1)NC(=O)CN1CCOCC1)C(=O)N[C@@H](Cc1ccccc1)C(=O)N[C@@H](CC(C)C)C(=O)[C@@]1(C)CO1 [CARFILZOMIB] |  | Activity (Mus musculus): Toxic |
| Cc1ccc(OS(=O)(=O)c2ccc3c(c2)OCCO3)c(-c2cc(-c3ccccc3)n(CCN[C@@H]3CCNC3)n2)c1 | Active |  |
| Cc1ccc(OS(=O)(=O)c2cc(F)c(Br)c(F)c2)c(-c2cc(-c3ccccc3)n(CCN[C@@H]3CCNC3)n2)c1 | Active |  |
| Cc1ccc(OS(=O)(=O)c2ccc(F)c([N+](=O)[O-])c2)c(-c2cc(-c3ccccc3)n(CCN[C@@H]3CCNC3)n2)c1 | Active | Activity (Homo sapiens [2]): 200% |
| Cc1ccc(OS(=O)(=O)c2cccc(C(F)(F)F)c2)c(-c2cc(-c3ccccc3)n(CC(=O)N[C@@H]3CCN(C(=O)CN4CCOCC4)C3)n2)c1 | Active |  |
| Cc1ccc(OS(=O)(=O)c2cccc(C(F)(F)F)c2)c(-c2cc(C3CCCNC3)n(CCN[C@@H]3CCNC3)n2)c1 (some centres not stated) |  | Activity (BXPC-3 [3]): inactive |
| Cc1ccc(OS(=O)(=O)c2cccc(C(F)(F)F)c2)c(-c2cc(-c3ccccc3)n(CC(=O)N[C@@H]3CCN(C(=O)CCc4ccccc4)C3)n2)c1 | Active |  |
| Cc1ccc(OC(=O)c2cccc(C(F)(F)F)c2)c(-c2cc(-c3ccccc3)n(CCN[C@@H]3CCNC3)n2)c1 | Active |  |
